# From PubChem
# This excerpt belongs to a sample that is enriched for hits.
# pCIP destab = p/CIP-EGFP fusion destabilizers, primary screen, fluorescence, F442A cells. AID 1984, 2009. hit rate 0.01% among 290,000. Q05BA5. decrease of EGFP signal, % at 10 µM. 16 h;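 active = EGFP signal decrease of at least 30% at 10 µM or well 3 SD below plate mean, unless failing retest; inactive = the rest, including hits failing retest or dose response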
# CHOP inhibitor = inhibitors of CHOP promoter induction, primary screen, cell-based, unfolded protein response, luciferase reporter; hit rate 3.8% among 220,000; AID 2732, 2010; inhibition, % at 10 µM; CHO-K1 CHOP-promoter luciferase, tunicamycin-induced, 15-18 h;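 active = compounds that reduced the stress-induced luciferase reporter signal by more than about 70% of percent inhibition, limit read from the data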;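 also: 0% = tunicamycin plus vehicle and 100% = wells without tunicamycin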
# UPR CHOP act = activators of apoptotic CHOP UPR arm, primary screen, cell-based, CHO-CHOP luciferase reporter, luminescence, uHTS; UPR activation; percent of tunicamycin response over DMSO baseline; activation, % at 10 µM; hit rate 0.34% among 330,000;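 active = at 10 µM dose, activation of 40% or more, normalized to positive control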;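 also: 100% = tunicamycin at 10 µg/mL and 0% = DMSO alone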
#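 assay system = CHO CHOP reporter cells | amount = 500 CHO-CHOP cells per well | buffer or medium = F12 with 10% FBS | incubation = 16-18 h cell attachment, then 6 h compound exposure, 37 °C | detection = luminescence read with Steady-Glo | read-out = percent activation relative to tunicamycin control | controls = tunicamycin high control, DMSO low control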
# XBP1 UPR activ = activators of adaptive XBP1 UPR arm, primary screen, cell-based, CHO-XBP1 luciferase reporter, luminescence, uHTS; activation, % at 20 µM; hit rate 0.33% among 330,000; AID 463104, 2010; IRE1-XBP1 UPR activation; percent of tunicamycin response, DMSO as zero;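 active = versus positive control, 20 µM dose yields 30% or more activation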;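 also: 100% = tunicamycin at 10 µg/mL and 0% = DMSO only wells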
#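 Signal: luciferase luminescence; Assay system: CHO-XBP1 luciferase reporter cells; Amount: one thousand reporter cells per well; Dosing: 20 µM single concentration, DMSO 1%; Benchmarks: high control tunicamycin 10 µg/mL final, low control DMSO vehicle only; Schedule: 6 h compound exposure at 37 °C, 5% CO2; Evaluation: percent activation relative to tunicamycin reference.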
# Beta2AR agonist = beta2AR agonists driving receptor internalization, primary screen, cell-based, FAP fluorogen, flow cytometry. Am2.2-beta2AR cells. response, % (no concentration beside the values). hit rate 0.43% among 340,000;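 active = response above a set limit, near 3 SD of response in nonfluorescent compounds, cut at about 42% in these data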
# Target sequence (P07550 whole entry, looked up): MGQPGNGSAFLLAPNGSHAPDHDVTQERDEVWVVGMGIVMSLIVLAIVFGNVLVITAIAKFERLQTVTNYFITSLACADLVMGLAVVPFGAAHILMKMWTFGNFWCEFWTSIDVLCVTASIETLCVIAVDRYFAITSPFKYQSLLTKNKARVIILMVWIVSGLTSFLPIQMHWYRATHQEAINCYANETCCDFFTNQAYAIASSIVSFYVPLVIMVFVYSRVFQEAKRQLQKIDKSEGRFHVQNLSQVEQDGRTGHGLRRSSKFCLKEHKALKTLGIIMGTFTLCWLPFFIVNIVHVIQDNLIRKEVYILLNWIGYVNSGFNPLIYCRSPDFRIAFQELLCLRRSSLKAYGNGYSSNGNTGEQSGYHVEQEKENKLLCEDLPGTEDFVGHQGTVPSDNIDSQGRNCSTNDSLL
# Dynein transport = inhibitors of GR-EGFP nuclear translocation, primary screen, dynein cargo transport inhibitor project, imaging, high-content, 3617.4 mouse cells; z-score, hits read low; test concentration mostly 20 µM; stimulated with dexamethasone, 1 µM; active compounds read low; hit rate 0.47% among 220,000;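 active = plate z-score of nuclear minus cytoplasmic receptor signal below a set negative limit, without overly bright fluorescence or cell loss, cut at about -3.5 in these data, passing the limit was not always enough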;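 also: z-score of nuclear minus cytoplasmic ring GR-EGFP intensity difference per well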
#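 Also added – dexamethasone, 1.0 µM final · Buffer or medium – tet-free, stripped-serum medium · Schedule – induction 48 h, compound 1 h, agonist 30 min · Detection – formaldehyde fixation, Hoechst nuclear stain, 10x automated fluorescence imaging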
# UPR XBP1 confirm = IRE1-XBP1 UPR arm activators, confirmation, cell-based, CHO-XBP1 luciferase reporter, luminescence, single concentration | shares compounds with XBP1 UPR activ | hit rate 63% among 1,000 | activation, % at 20 µM | AID 485299, 2010;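 active = reporter signal at least 30% of the positive control's activation in two or more of four replicate wells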;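 also: plate controls were DMSO negative control for no effect and tunicamycin 10 µg/mL positive control for full effect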
# Numbers without * were called inactive; · = no result given.
SMILES,pCIP destab,CHOP inhibitor,UPR CHOP act,XBP1 UPR activ,Beta2AR agonist,Dynein transport,UPR XBP1 confirm
CC(C)(C)c1ccc(C(=O)Nc2ccc(O)c3c(=O)cc(-c4cccc(Cl)c4)oc23)cc1,-5.6,33.6,21.1,55.2*,8.1,0.588,52.4*
O=C(Nc1ccc(Cl)cc1)Nc1ccccc1Sc1ncc([N+](=O)[O-])s1,2.9,36.8,11.6,39.7*,22.3,-1.92,31.3*
CC(CN1CCCCC1)OC(=O)c1ccc(Cl)cc1 (stereo unspecified),-10.6,8.9,-0.6,34.8*,0.1,0.0545,0.5
COc1ccc(-c2nn(C)c(=O)c3ccccc23)cc1NC(=O)Cn1nc(C)c2ccccc2c1=O,0.1,39.9,0.1,56.0*,48.3*,0.81,82.4*
CN(C(=O)c1cccc(NC(=O)Cc2ccc(NC(=O)C3CCN(C(=O)C4CC4)CC3)cc2)c1)C1CCC1,·,·,·,·,-4.6,·,·
Oc1oc(-c2cccc3ccccc23)nc1C=NCc1ccccc1,·,-0.1,·,·,·,-0.158,·
COc1cc2c(cc1NC(=O)Nc1ccc(C)cc1)oc1ccccc12,10.3,58.6,1.6,-0.9,10.7,1.65,·
c1cc(SC2CCCCC2)cc(-c2nc3cnccn3c2NC2CCCCC2)c1,·,·,7.8,196.2*,50.2*,·,170.8*
CC1CCN(S(=O)(=O)c2ccc3c(c2)N(CC(=O)NCCN2C(C)CCCC2C)C(=O)CS3)CC1 (stereo unspecified),4.6,·,0.7,0.2,0.4,·,·
CCCCNc1nc(-c2ccccc2)c(C(=O)OCC)cc1C#N,-11.6,63.5,-1.6,2.0,-17.1,-0.692,·
Cc1ccc(S(=O)(=O)Cc2cc(F)c([N+](=O)[O-])cc2[N+](=O)[O-])cc1,-22.3,·,10.0,32.6*,28.3,·,40.7*
COc1ccc(C)cc1NC(=O)CSc1nnc(-c2cc(C)[nH]n2)n1N,-11.7,·,1.4,-1.9,-1.1,·,·
O=S(=O)(NCc1cccs1)c1ccc(Br)cc1,1.2,·,1.1,-5.0,0.2,·,·
COC(=O)C1=C(C)NC(=O)/C1=C\c1cc(C)n(-c2ccc(F)cc2)c1C,-6.9,14.9,2.4,-3.7,10.9,0.771,·
CCOc1ccccc1NC(=O)Cn1c(=O)n(-c2ccccc2)c(=O)c2oc3ccccc3c21,6.1,63.2,1.9,65.0*,-0.7,0.201,94.1*
CC(=O)Nc1ccc(NC(=O)CCOc2ccccc2C)cc1,7.4,·,0.9,5.4,-4.2,·,·
Cc1ccc(Cn2c(=O)n(-c3ccccc3)c(=O)c3ccc(C(=O)NCc4ccco4)cc32)cc1,-5.2,84.5*,1.0,34.9*,12.7,0.151,30.9*
CC1CC(C)CN(C(=O)/C(=C\c2ccccc2)c2ccccc2)C1 (stereo unspecified),12.3,68.2,1.2,-1.7,15.2,-0.519,·
CCCCNc1c(-c2ccc(-c3ccc(C(C)=O)cc3)c(OC)c2)nc2cc(C)ccn12,·,·,8.7,39.7*,13.0,·,37.5*
O=C1NC(=S)N/C1=C\C=C\c1ccccc1,2.8,11.9,0.5,39.1*,6.8,1.42,5.1
Cc1cc2cc(CN(Cc3ccco3)C(=O)NCc3ccccc3)c(=O)[nH]c2cc1C,-6.5,43.8,-2.7,-4.0,-0.8,0.102,·
CCN(CC)S(=O)(=O)c1ccc2c(c1)C(=NO)c1cc(S(=O)(=O)N(CC)CC)ccc1-2,-2.7,-21.9,14.0,51.6*,16.8,0.122,78.6*
COc1ccc(C(=O)Oc2cc3c4c(c2)C(C)=CC(C)(C)N4C(=O)C3=O)cc1OC,-0.1,-3.0,3.6,64.7*,4.3,-0.761,30.8*
CC(C)C[C@H](NC(=O)c1nc[nH]c1C(=O)N[C@@H](CC(C)C)C(=O)OC(C)(C)C)C(=O)OC(C)(C)C,-1.6,28.0,7.2,44.9*,9.8,-0.761,25.5
NC1=NC[C@@H](CC2CCCCC2)N1CCc1cc(C(F)(F)F)cc(C(F)(F)F)c1,·,·,1.2,49.0*,2.9,·,54.9*
SMILES,pCIP destab,CHOP inhibitor,UPR CHOP act,XBP1 UPR activ,Beta2AR agonist,Dynein transport,UPR XBP1 confirm
CC(Oc1ccc(F)cc1)C(=O)Nc1ccc2ccccc2c1 (stereo unspecified),-1.3,11.8,2.3,-1.5,-0.7,0.51,·
O=C1N(CC(=O)N2CCc3ccccc32)CCN1Cc1ccccc1Cl,5.1,27.0,-1.1,-2.4,-10.2,-0.584,·
Clc1ccccc1-c1ccc(/C=N/Nc2nncc(-c3ccccc3)n2)o1,5.3,57.3,-1.2,40.9*,18.9,-0.455,27.8
O=C(CSc1nc2ccc(Cl)cc2o1)NCc1ccc2c(c1)OCO2,-11.2,25.9,-0.7,-1.0,-2.5,0.427,·
CN(C)CCCN(C(=O)c1cc(-c2cccs2)nc2ccccc12)c1nc2ccc(F)cc2s1,-5.8,·,5.1,33.5*,16.0,·,39.8*
COc1cccc2cc(C(=O)Nc3cc(C)cc(C)c3)/c(=N/NS(=O)(=O)c3ccccc3)oc12,-2.2,·,1.0,240.2*,0.3,·,4.3
Cc1cccc(-c2nnc(NC(=O)c3ccco3)s2)c1,22.4,·,3.1,-0.4,-9.1,·,·
Nc1ccc(NC(=O)c2ccccc2)c2c1C(=O)c1ccccc1C2=O,0.3,-0.5,0.5,32.1*,11.1,-0.441,26.1
Cn1nnnc1SCC(=O)c1ccc2c(c1)OCCO2,-9.4,-13.5,1.8,2.7,-2.5,0.577,·
COc1ccc(N2CCN(C(CNC(=O)C3CCCCC3)c3ccco3)CC2)cc1 (stereo unspecified),·,·,0.5,-0.3,-2.4,·,·
CCCCCCCCCCn1ccc(=N)cc1,-8.3,80.1*,18.4,34.7*,14.6,0.728,23.6
COc1ccc(OCC(O)Cn2cnc(-c3ccc(Br)cc3)c2)cc1 (stereo unspecified),2.9,22.3,-0.8,-1.4,-5.6,-0.316,·
CCCCC1=CC2=C(c3ccco3)C(=O)C(C)(OC(=O)c3ccc(OC)cc3)C(=O)C2=CN1CC(C)C (stereo unspecified),-13.0,78.5*,18.6,32.7*,35.0,-1.31,-1.7
Cc1cccc(NC(=O)c2nc[nH]c2C(=O)Nc2ccccc2[N+](=O)[O-])c1,-10.7,12.8,12.8,30.3*,6.5,-0.89,42.2*
CCOC(=O)N1C(=O)NC(=O)C1c1ccc(OC)cc1 (stereo unspecified),·,·,·,·,-9.3,·,·
